The RNAGym collection of RNA variant scans (doi:10.1038/nmeth.2970)

B1: NELF-E aptamer (parent)
chain: CCCAACGACUGCCGAGCGAGAUUACGCUUGAGCGCCCCACUGAGGAUGCCCACGGGCGAUUGGGGCACGG

Variants of: B1
Assay: HiTS-RAP
Settings: with NELF-E (Drosophila)
Summary of the method: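 Kd came from weighted Hill fits to the first binding curve, with intensities normalised to sequencing intensity and averaged per sequence, keeping only fits whose variance was below 1,000,000. That curve was imaged on an Illumina GAIIx flowcell, where sequenced aptamer DNA templates with a T7 promoter and ter site had been transcribed in situ by T7 RNA polymerase and halted by GST-Tus (30 minutes, 37°C). Before each image, clusters equilibrated for 30 minutes at room temperature with NELF-E-mOrange at 0.064 to 1000 nM in HEPES binding buffer.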
For A24G A39G, the Kd was 10.2 nM.
A24G A39U was tested, and the Kd was 29.5 nM.
Work on A24G A43G yielded a Kd of 27.9 nM.
With A24G A43U the Kd was 55.4 nM.
A24G A46G was tested, and the Kd was 11.5 nM.
Work on A24G A46U yielded a Kd of 58.5 nM.
A24G A52G showed a Kd of 5.14 nM.
Work on A24G A52U yielded a Kd of 14.2 nM.
For A24G A59G, the Kd was 36.5 nM.
A24G A67G gave a Kd of 6.13 nM.
A24G A67U gave a Kd of 7.95 nM.
A24G C25U showed a Kd of 6.02 nM.
A24G C27U was tested, and the Kd was 6.16 nM.
A24G C33G gave a Kd of 8.38 nM.
For A24G C33U, the Kd was 5.71 nM.
A24G C35U was tested, and the Kd was 9.45 nM.
Variant A24G C36G has a Kd of 8.51 nM.
A24G C36U gave a Kd of 6.95 nM.
Variant A24G C37A has a Kd of 10.1 nM.
A24G C37G was tested, and the Kd was 7.93 nM.
In the case of A24G C37U, the Kd is reported as 15.3 nM.
Variant A24G C38U has a Kd of 8.33 nM.
Work on A24G C40G yielded a Kd of 6.34 nM.
A24G C49U was tested, and the Kd was 13.4 nM.
For A24G C50U, the Kd was 9.69 nM.
Work on A24G C51U yielded a Kd of 8.86 nM.
Variant A24G C53G has a Kd of 7.46 nM.
For A24G C53U, the Kd was 4.2 nM.
With A24G C57U the Kd was 6.3 nM.
Work on A24G C66U yielded a Kd of 5.38 nM.
For A24G G26A, the Kd was 5.08 nM.
In the case of A24G G26U, the Kd is reported as 6.2 nM.
A24G G30A was tested, and the Kd was 5.17 nM.
A24G G30U gave a Kd of 7.16 nM.
With A24G G32A the Kd was 5.64 nM.
A24G G32U showed a Kd of 6.57 nM.
A24G G34A showed a Kd of 8.56 nM.
A24G G42A was tested, and the Kd was 56 nM.
In the case of A24G G44A, the Kd is reported as 18.5 nM.
A24G G45U gave a Kd of 6.64 nM.
In the case of A24G G48A, the Kd is reported as 14.2 nM.
For A24G G54A, the Kd was 11.9 nM.
A24G G54U gave a Kd of 7.49 nM.
A24G G55A showed a Kd of 11.1 nM.
A24G G56A showed a Kd of 11.9 nM.
A24G G56U gave a Kd of 8.45 nM.
Variant A24G G62A has a Kd of 26.1 nM.
Variant A24G G63A has a Kd of 14.3 nM.
With A24G G63U the Kd was 11 nM.
With A24G G64A the Kd was 7.13 nM.
A24G G64C showed a Kd of 5.75 nM.
Work on A24G G64U yielded a Kd of 6.61 nM.
Variant A24G G65A has a Kd of 5.2 nM.
A24G G65U showed a Kd of 6 nM.
A24G U28A was tested, and the Kd was 3.42 nM.
A24G U28C was tested, and the Kd was 12.3 nM.
Work on A24G U28G yielded a Kd of 8.97 nM.
A24G U29A showed a Kd of 4.42 nM.
Variant A24G U29C has a Kd of 4.85 nM.
In the case of A24G U29G, the Kd is reported as 5.84 nM.
Variant A24G U41A has a Kd of 92.9 nM.
In the case of A24G U41G, the Kd is reported as 5.63 nM.
Variant A24G U47A has a Kd of 13 nM.
Variant A24G U47G has a Kd of 7.22 nM.
Work on A24G U60C yielded a Kd of 12.8 nM.
Variant A24G U61A has a Kd of 34.7 nM.
A24G U61C showed a Kd of 76.4 nM.
With A24G U61G the Kd was 9.98 nM.
Variant A24U has a Kd of 5.93 nM.
In the case of A24U U29G, the Kd is reported as 6.22 nM.
Variant A24U U41G has a Kd of 6.61 nM.
Work on C25A yielded a Kd of 4.89 nM.
C25G gave a Kd of 5.2 nM.
Variant C25G G26C has a Kd of 6 nM.
C25G G26U gave a Kd of 5.3 nM.
C25G U29G showed a Kd of 6.18 nM.
Work on C25G U41G yielded a Kd of 6.42 nM.
Work on C25U yielded a Kd of 5.19 nM.
C25U U29G was tested, and the Kd was 6.54 nM.
Variant C25U U41G has a Kd of 6.6 nM.
Variant G26A has a Kd of 4.05 nM.
G26A A67G was tested, and the Kd was 4.9 nM.
With G26A C57U the Kd was 6.13 nM.
With G26A U29G the Kd was 5.28 nM.
Variant G26A U41G has a Kd of 4.19 nM.
G26C showed a Kd of 13.8 nM.
G26C C27G showed a Kd of 3.95 nM.
Variant G26U has a Kd of 5.53 nM.
In the case of G26U C27G, the Kd is reported as 4.95 nM.
G26U U29G gave a Kd of 7.41 nM.
Variant G26U U41G has a Kd of 6.71 nM.
C27A gave a Kd of 4.28 nM.
In the case of C27G, the Kd is reported as 5.01 nM.
With C27G U29G the Kd was 5.43 nM.
C27U gave a Kd of 4.14 nM.
In the case of C27U U28G, the Kd is reported as 5.03 nM.
Work on C27U U29G yielded a Kd of 4.7 nM.
U28A showed a Kd of 4.43 nM.
With U28A U29A the Kd was 4.14 nM.
With U28A U29G the Kd was 4.82 nM.
U28C gave a Kd of 8.26 nM.
U28C A39U showed a Kd of 51.1 nM.
Work on U28C A52U yielded a Kd of 32.7 nM.
U28C A59G showed a Kd of 113 nM.
With U28C G34A the Kd was 37.6 nM.
U28C U29G was tested, and the Kd was 8.69 nM.
U28C U41C was tested, and the Kd was 98.6 nM.
U28C U41G showed a Kd of 11.9 nM.
Work on U28C U61A yielded a Kd of 43.5 nM.
With U28G the Kd was 6.24 nM.
Work on U28G A39G yielded a Kd of 11.2 nM.
Work on U28G U41G yielded a Kd of 5.18 nM.
For U29A, the Kd was 4.54 nM.
U29A A31G was tested, and the Kd was 5.67 nM.
U29A A31U was tested, and the Kd was 4.6 nM.
Work on U29A A39G yielded a Kd of 5.71 nM.
For U29A A39U, the Kd was 20.9 nM.
For U29A A67U, the Kd was 5.96 nM.
U29A C37U was tested, and the Kd was 7.5 nM.
In the case of U29A C53U, the Kd is reported as 5.35 nM.
U29A U41C was tested, and the Kd was 79.2 nM.
In the case of U29A U41G, the Kd is reported as 6.07 nM.
Variant U29C has a Kd of 4.9 nM.
U29C A43U showed a Kd of 43.4 nM.
For U29C A67U, the Kd was 5.08 nM.
Variant U29C C36U has a Kd of 6 nM.
In the case of U29C C66U, the Kd is reported as 5.81 nM.
For U29C U41G, the Kd was 5.09 nM.
For U29C U61A, the Kd was 38 nM.
Work on U29G yielded a Kd of 4.93 nM.
With U29G A31G the Kd was 6.61 nM.
Work on U29G A31U yielded a Kd of 6.06 nM.
Variant U29G A39C has a Kd of 24.7 nM.
U29G A39G gave a Kd of 7.69 nM.
U29G A39U was tested, and the Kd was 26.4 nM.
Work on U29G A43G yielded a Kd of 14 nM.
With U29G A43U the Kd was 44 nM.
For U29G A46G, the Kd was 22.4 nM.
U29G A46U was tested, and the Kd was 77.8 nM.
Variant U29G A52G has a Kd of 4.39 nM.
For U29G A52U, the Kd was 15.5 nM.
U29G A59G gave a Kd of 50.9 nM.
In the case of U29G A59U, the Kd is reported as 23.9 nM.
With U29G A67G the Kd was 5.86 nM.
U29G A67U was tested, and the Kd was 6.79 nM.
U29G C33G gave a Kd of 6.45 nM.
U29G C33U gave a Kd of 6.03 nM.
U29G C35G showed a Kd of 4.89 nM.
With U29G C35U the Kd was 17.1 nM.
With U29G C36G the Kd was 8.06 nM.
U29G C36U gave a Kd of 9.64 nM.
In the case of U29G C37A, the Kd is reported as 14.8 nM.
U29G C37G gave a Kd of 8.38 nM.
Variant U29G C37U has a Kd of 12.4 nM.
For U29G C38U, the Kd was 8.13 nM.
For U29G C40G, the Kd was 5.85 nM.
U29G C40U gave a Kd of 56.1 nM.
Variant U29G C49U has a Kd of 22.4 nM.
With U29G C50U the Kd was 15.4 nM.
U29G C51A showed a Kd of 8.11 nM.
Variant U29G C51G has a Kd of 4.37 nM.
In the case of U29G C51U, the Kd is reported as 8.19 nM.
Variant U29G C53G has a Kd of 5.71 nM.
U29G C53U gave a Kd of 3.72 nM.
For U29G C57U, the Kd was 5.61 nM.
Work on U29G C66U yielded a Kd of 4.32 nM.
Variant U29G G30A has a Kd of 5.05 nM.
